Most compounds without a hit are left out; they make up all but 0.79% or so of the library.
PKA-R1A act: activators of PKA-R1A holoenzyme, primary screen, biochemical, fluorescence polarization, Cy5-IP20, bovine R1A, mouse PKAc | cAMP-dependent protein kinase type I-alpha regulatory subunit (Bos taurus) + … | 340,000 tested, 0.083% active | PKA-R1A dissociation; scaled: DMSO 0%, 113 µM cGMP 100% | AID 504707, 2011 | activation, % at 11.4 µM;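 active = percent activation above the mean of all tested compounds plus 3 SD, cut at about 19% in these data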;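 also: higher means more PKAc released from R1A so a rise in polarization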
UCH37 DUB inh: inhibitors of human UCH37 deubiquitinase, primary screen, biochemical, Ub-AMC cleavage, fluorescence; Ubiquitin carboxyl-terminal hydrolase isozyme L5 (Homo sapiens), Q9Y5K5; inhibition, % (no concentration beside the values); purified proteasome/UCH37; 330,000 tested, 0.33% active;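 active = mean inhibition over replicate wells above about 20%, limit read from the data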;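 also: 0% = compound-free wells with enzyme and 100% = wells lacking proteasome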
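Schedule: 30 min plus 25 min, room temperature / Material: human UCH37 within purified proteasomes / Technique: AMC fluorescence intensity at 355/460 nm / Buffer or medium: pH 7.4 Tris-HCl (50 mM) with ovalbumin, ATP-MgCl2, DTT / Controls: wells without proteasome as full block, compound-free enzyme plus substrate as uninhibited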
Rin1-Abl PPI inh: inhibitors of Rin1-Abl protein binding, primary screen, biochemical, TR-FRET. inhibition, % at 7.35 µM. 360,000 tested, 0.4% active. AID 588664, 2011; in the data active = inhibition above about 5%, passing the limit was not always enough
PKA-R2B activ: activators of PKA-R2B holoenzyme, primary screen, biochemical, fluorescence polarization, Cy5-IP20, human; cAMP-dependent protein kinase catalytic subunit beta (Homo sapiens) + cAMP-dependent …; PKA-R2B holoenzyme dissociation; R2B truncated from residue 108, S112A mutant; 0% DMSO only, 100% 113 µM cGMP; activation, % at 11.4 µM; 340,000 tested, 0.079% active; AID 504700, 2011;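 active = activation above a cutoff set at the mean over all compounds plus 3 SD, cut at about 18% in these data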;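 also: higher means more holoenzyme dissociation and a rise in polarization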
Target sequence (P31323 whole entry, looked up, other chains not shown, the tested form may be a part): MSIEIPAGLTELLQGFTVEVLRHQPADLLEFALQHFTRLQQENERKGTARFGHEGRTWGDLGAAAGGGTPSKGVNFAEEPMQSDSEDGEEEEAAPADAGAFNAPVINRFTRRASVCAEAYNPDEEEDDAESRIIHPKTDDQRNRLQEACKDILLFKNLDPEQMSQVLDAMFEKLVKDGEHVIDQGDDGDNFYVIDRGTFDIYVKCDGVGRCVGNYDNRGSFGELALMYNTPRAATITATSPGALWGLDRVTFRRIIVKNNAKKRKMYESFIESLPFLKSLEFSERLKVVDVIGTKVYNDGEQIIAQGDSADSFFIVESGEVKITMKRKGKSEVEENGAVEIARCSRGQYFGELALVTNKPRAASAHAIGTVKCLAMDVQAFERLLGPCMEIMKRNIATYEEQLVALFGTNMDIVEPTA
UCH37 confirm: retest of human UCH37 deubiquitinase inhibitors, confirmation, biochemical, Ub-AMC cleavage rate, fluorescence. inhibition, % at 20 µM. AID 624100, 2012. Proteasome-bound UCH37. 480 tested, 27% active. shares compounds with UCH37 DUB inh;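 active = average inhibition over replicates above about 50%, so the earlier screening hit is confirmed, limit read from the data; inactive = the rest, counted as false positives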;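 also: based on cleavage rate fitted by regression over a 30 min kinetic read; 0% = proteasome plus Ub-AMC and 100% = Ub-AMC without proteasome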
* marks the source's active call; other numbers are inactive results; · = no result shown.

SMILES	PKA-R1A act	UCH37 DUB inh	Rin1-Abl PPI inh	PKA-R2B activ	UCH37 confirm
O=C(O)c1ccc(NN=C/C=C/c2ccc([N+](=O)[O-])o2)cc1	·	30*	·	·	37
COc1ccc(C2c3c(ncn(CCCO)c3=N)Oc3ccc4ccccc4c32)cc1OC (stereo not given)	·	6	-4	·	·
Cc1ccc(C)c(-n2nnnc2SCC(=O)NCCC2=CCCCC2)c1	1	59*	0	-2	47
CN(C)S(=O)(=O)c1ccc(C(=O)Nc2nnc(-c3cccs3)o2)cc1	-7	52*	-1	4	3
CC1(C)CCCC2=C1CC1C(=O)N(Cc3cccnc3)C(=O)C1C2 (stereo not given)	3	39*	0	-3	46
Cc1ccc(-c2cn(-c3ccccc3)c(=S)[nH]2)cc1C	-7	1	2	2	·
CC(=O)NC1=C(NC2CCS(=O)(=O)C2)C(=O)c2ccccc2C1=O (stereo not given)	-10	28*	-7	5	27
Cc1onc(-c2ccccc2Cl)c1C(=O)NCc1ccccc1F	-3	-2	3	-9	·
S=c1nc[nH]c2c1ncn2-c1ccc(Cl)cc1	-8	2	4	1	·
CC(C)(C)c1cc[n+](C2=C([O-])c3ccccc3C(=O)/C2=N\S(=O)(=O)c2cccs2)cc1	·	50*	-10	·	58*
O=C1N=C(N2CCCC2C(=O)O)S/C1=C\c1ccco1 (stereo not given)	·	43*	0	·	13
Cc1ccc(C(=O)ONc2ccc(N=NC(=O)c3ccccc3O)cc2)cc1	6	27*	-1	3	31
O=C(CSc1nc2c(c(C(F)(F)F)n1)CCc1ccccc1-2)NCc1ccco1	8	1	-8	1	·
C[C@H](NC(=O)c1nc[nH]c1C(=O)N[C@@H](C)C(=O)OC(C)(C)C)C(=O)OCc1ccccc1	-8	35*	1	-13	-30
C(=NNc1nc(N2CCCCC2)nc(N2CCCCC2)n1)c1c[nH]c2ccccc12	·	38*	·	·	-59
COc1cccc(N=c2oc3c(C)ncc(CO)c3cc2C(=O)Nc2ccccc2OC)c1	·	6	·	·	·
COc1ccc(-c2cn3ccccc3n2)cc1[N+](=O)[O-]	1	46*	1	0	10
Cc1cc(N2CCCC2)ccc1/C=C1/C(=O)N(C)C(=S)N1C	-14	·	3	-6	·
O=C(COC(=O)c1c[nH]c2ccccc12)NCc1ccccc1	-2	·	1	-13	·
CC(C)CCOC(=O)C(C)Sc1n[nH]c(=O)[nH]c1=O (stereo not given)	4	1	4	-1	·
CN(C(=O)c1ccc(NC(=O)Cc2ccc(NC(=O)C3CCN(C(=O)C4CC4)CC3)cc2)cc1)C1CCCC1	3	-1	-4	-7	·
NC(=O)NC(=O)COC(=O)c1ccc(Cl)c(S(=O)(=O)N(Cc2ccccc2)c2ccc(Cl)cc2)c1	0	2	-2	-10	·
CCN(CC)c1ccc(/C=N/N2CCOCC2)cc1	-16	·	0	8	·
COc1ccc(Cn2c(=O)[nH]c3cc(C(=O)NCCCOC(C)C)ccc3c2=O)cc1	0	-4	-2	-4	·
NS(=O)(=O)c1ccc(NC(=O)COC(=O)c2ccc([N+](=O)[O-])s2)cc1	-1	69*	-1	11	-9
SMILES	PKA-R1A act	UCH37 DUB inh	Rin1-Abl PPI inh	PKA-R2B activ	UCH37 confirm
Cc1oc2c(c1C(=O)O)C(=O)c1ccccc1C2=O	-2	49*	-2	5	46
Cc1ccc(C(C(=O)NC(C)(C)C)N(CC2CCCO2)C(=O)Cn2nnc(-c3ccc(C)o3)n2)cc1 (stereo not given)	-3	0	-3	-1	·
Cc1ccccc1NS(=O)(=O)c1cc(C(=O)NCCC2=CCCCC2)ccc1C	-6	40*	1	7	41
O=C1CN(C(=O)COC(=O)c2ccc([N+](=O)[O-])s2)c2ccccc2N1	3	76*	0	-15	8
FC(F)(F)c1cccc(OCc2noc(-c3ccsc3)n2)c1	-7	2	0	-2	·
O=C1C=C(N2CCCCC2)c2ccccc2C1=O	·	90*	-2	·	147*
Oc1ccc(C=NN(Cc2ccccc2)c2ccccc2)c(O)c1O	·	2	·	·	·
CCOC(=O)c1ccc(S(=O)(=O)NCCN2CCOCC2)cc1	1	-1	0	-6	·
COC(=O)COc1ccc(S(=O)(=O)NCCC2=CCCCC2)cc1C	1	55*	1	-1	60*
O=C1C(O)=C(O)C(=O)c2ccccc21	0	72*	24*	-15	-38
C=CCN(c1nc(C)cc(OC)n1)S(=O)(=O)c1ccccc1	-2	1	-1	3	·
Cc1cc(C)c(S(=O)(=O)N=C2C=C(SCC(=O)O)C(=O)c3ccccc32)cc1C	·	49*	·	·	82*
Cc1ccc(NC(=O)c2cccc(C(=O)Nc3ccc(C)cc3C(=O)O)c2)c(C(=O)O)c1	-2	12	-3	-2	·
CC(C)NS(=O)(=O)c1ccc(OCC(=O)NCCC2=CCCCC2)cc1	-8	18	0	-9	·
CCCNS(=O)(=O)c1ccc(OCC(=O)NCCC2=CCCCC2)cc1	0	36*	0	-7	45
CCn1ncc(C(=O)Nc2ccc(F)cc2)c1C	-5	5	-4	-1	·
O=C(CS(=O)c1ccc(C(F)(F)F)cc1[N+](=O)[O-])Oc1ccccc1 (stereo not given)	-4	8	-1	-9	·
COC1=C(c2ccccc2)C(=O)c2ccccc2C1=O	-9	27*	4	-3	33
O=C(O)CCCC(=O)N(Cc1ccccc1)Cc1ccccc1	1	-2	-1	-7	·
COc1cc(OC)cc(C(=O)NC(=S)Nc2cccnc2)c1	7	-2	1	-7	·
CC(NC(=O)CSC1=NCCS1)c1ccccc1 (stereo not given)	-4	0	1	-1	·
O=C1CN(C(=O)COC(=O)c2cccs2)c2ccccc2N1	6	2	0	1	·

Assay outcomes deposited in PubChem by several laboratories.
